“And” between values parts separate entries of the source, which are not always exact repeats. Identical values can stand only once.
Key:
Rattus norvegicus [1] = species on record: Rattus norvegicus; experiment: Effective concentration required to effect liver cholesterol concentrations in rat; format: functional
Method in brief: (§1)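 Rats fed diet with 1% cholesterol and 0.5% cholic acid, compound given in the diet at 1, 3 or 10 mg/kg per day. Read-outs were liver cholesterol (mg/g), serum cholesterol and serum triglycerides (mg/dL), each given as mean ± SEM. ED50 was derived from the dose response of liver cholesterol.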

Rattus norvegicus [2] = experiment: Compound was evaluated for the effect of serum lipids in cholesterol-fed rats Serum triglyceride at a dose of 10 mg/kg per day; format: functional; method in brief: as §1
Rattus norvegicus [3] = species on record: Rattus norvegicus; experiment: Effect of liver Cholesterol absorption in cholesterol-fed rats; format: functional; method in brief: as §1
Rattus norvegicus [4] = experiment: Effect of serum lipids in cholesterol-fed rats and Serum cholesterol at a dose of 1 mg/kg per day of the compound.; format: functional; method in brief: as §1
Rattus norvegicus [5] = experiment: (§2) Effect of serum lipids in cholesterol-fed rats Serum triglyceride at a dose of 1 mg/kg per day of the compound.; format: functional; method in brief: as §1
Rattus norvegicus [6] = species on record: Rattus norvegicus; experiment: Compound was evaluated for the effect on serum lipids in cholesterol-fed rats; format: functional; method in brief: as §1
Rattus norvegicus [7] = experiment: as §2; format: functional; method in brief: as §1; remark: listed apart in the source
[8] = target: T1, Sterol O-acyltransferase 1 (Homo sapiens, UniProt P35610); experiment: In vitro inhibitory activity against acyl coenzyme A:cholesterol acyltransferase
T1 sequence (P35610 whole entry): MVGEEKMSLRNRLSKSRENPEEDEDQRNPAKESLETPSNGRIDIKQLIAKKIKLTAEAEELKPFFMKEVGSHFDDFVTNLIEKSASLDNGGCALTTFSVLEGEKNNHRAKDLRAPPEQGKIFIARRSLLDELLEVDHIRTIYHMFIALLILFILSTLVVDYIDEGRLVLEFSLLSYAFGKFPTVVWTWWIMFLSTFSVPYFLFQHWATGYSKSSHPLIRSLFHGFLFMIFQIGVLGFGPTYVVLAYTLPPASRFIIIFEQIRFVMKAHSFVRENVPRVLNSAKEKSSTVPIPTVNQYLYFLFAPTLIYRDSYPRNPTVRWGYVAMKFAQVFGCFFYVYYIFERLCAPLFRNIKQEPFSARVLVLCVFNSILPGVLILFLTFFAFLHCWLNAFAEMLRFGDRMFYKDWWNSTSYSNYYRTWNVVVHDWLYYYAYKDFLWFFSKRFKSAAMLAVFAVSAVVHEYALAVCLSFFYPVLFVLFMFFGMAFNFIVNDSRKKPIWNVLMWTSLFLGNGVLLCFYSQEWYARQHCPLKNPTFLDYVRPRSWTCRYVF

## CCCCCCCN(Cc1ccc(CC(C)(C)C)cc1)C(=O)Nc1ccc(F)cc1F [CL-277082]
Rattus norvegicus [1]
  ED50: 5.4 mg/kg
Rattus norvegicus [2]
  Triglycerides: 77 mg/dL
Rattus norvegicus [3]
  Liver cholesterol: 15.6 mg/g
Rattus norvegicus [4]
  Cholesterol: 211 mg/dL and 357 mg/dL
Rattus norvegicus [5]
  Triglycerides: 121 mg/dL
Rattus norvegicus [6]
  Cholesterol: 84 mg/dL
Rattus norvegicus [7]
  Triglycerides: 132 mg/dL

## CC(=O)[C@H]1CC[C@H]2[C@@H]3CCC4=CC(=O)CC[C@]4(C)[C@H]3CC[C@]12C [PROGESTERONE]
[8]
  IC50: 17 µM
